Data as given in ChEMBL document CHEMBL1152820, “Plasmid-encoded ACC-4, an extended-spectrum cephalosporinase variant from Escherichia coli” (Antimicrob Agents Chemother, 2007).
Values after ≈ are worked out from the molar mass of the structure shown.

T1: Beta-lactamase ACC-4 (Escherichia coli, UniProt A4ZYU9)
T1 sequence (A4ZYU9 whole entry): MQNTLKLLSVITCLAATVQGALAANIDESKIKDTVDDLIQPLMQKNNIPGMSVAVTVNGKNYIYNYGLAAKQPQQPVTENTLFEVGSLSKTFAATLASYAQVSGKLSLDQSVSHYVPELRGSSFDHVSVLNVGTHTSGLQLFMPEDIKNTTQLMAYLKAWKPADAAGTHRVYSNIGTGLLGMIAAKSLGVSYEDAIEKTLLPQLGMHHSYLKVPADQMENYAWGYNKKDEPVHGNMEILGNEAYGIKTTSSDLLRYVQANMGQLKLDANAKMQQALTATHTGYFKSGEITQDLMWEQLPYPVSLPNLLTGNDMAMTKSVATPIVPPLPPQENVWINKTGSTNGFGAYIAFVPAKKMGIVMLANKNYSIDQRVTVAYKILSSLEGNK


Tests used:
Escherichia coli [1] = test: Antimicrobial activity against Escherichia coli MC4100 harboring pA-acc1 plasmid by agar dilution technique; type: functional
Escherichia coli [2] = test: Antimicrobial activity against Escherichia coli MC4100 harboring pB-acc1 plasmid by agar dilution technique; type: functional
Escherichia coli [3] = test: Antimicrobial activity against Escherichia coli MC4100 harboring pB-acc4 plasmid by agar dilution technique; type: functional
Escherichia coli [4] = test: Antimicrobial activity against Escherichia coli MC4100 harboring pA-acc4 plasmid by agar dilution technique; type: functional
Beta-lactamase ACC-4 = biological target: T1, Beta-lactamase ACC-4; test: Inhibition of Escherichia coli beta-lactamase ACC4
Method in brief: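 ACC-4 from mid-log E. coli(pS18-d): sonicated, ultracentrifuged, Q-Sepharose flowthrough then S-Sepharose (0–0.6 M NaCl gradient, phosphate pH 6.8), >95% pure by SDS-PAGE.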

Escherichia coli [5] = test: Antimicrobial activity against Escherichia coli MC4100 harboring pACYC184 plasmid by agar dilution technique; type: functional
Escherichia coli [6] = test: Antimicrobial activity against Escherichia coli MC4100 harboring pBCSK plasmid by agar dilution technique; type: functional
Hafnia alvei [7] = test: Activity of Hafnia alvei beta-lactamase ACC-1 assessed as nmol of compound hydrolysis per ug of protein
Hafnia alvei [8] = test: Activity of Hafnia alvei beta-lactamase ACC-1
Hafnia alvei [9] = test: Ratio of Vmax to Km for Hafnia alvei beta-lactamase ACC-1
[10] = substrate: CO/N=C(\C(=O)N[C@@H]1C(=O)N2C(C(=O)[O-])=C(C[N+]3(C)CCCC3)CS[C@H]12)c1csc(N)n1; test: (§1) Activity of Escherichia coli beta-lactamase ACC4 by UV spectrophotometry
Method in brief: (§2)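 ACC-4 purified from E. coli carrying pS18-d, grown to mid-log in broth with 100 μg/ml ampicillin. Sonicated, then Q-Sepharose and S-Sepharose chromatography (NaCl 0 to 0.6 M, phosphate pH 6.8), >95% pure. Substrate hydrolysis at 30°C, pH 7.0, followed by UV spectrophotometry. kcat and Km are means of four independent measurements.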

[11] = substrate: CO/N=C(\C(=O)N[C@@H]1C(=O)N2C(C(=O)O)=C(COC(C)=O)CS[C@H]12)c1csc(N)n1; test: as §1; method in brief: as §2
[12] = substrate: CCN1CCN(C(=O)N[C@@H](C(=O)N[C@@H]2C(=O)N3[C@@H]2SC(C)(C)[C@@H]3C(=O)O)c2ccccc2)C(=O)C1=O; test: as §1; method in brief: as §2
[13] = substrate: CC1(C)S[C@@H]2[C@H](NC(=O)Cc3ccccc3)C(=O)N2[C@H]1C(=O)O; test: as §1; method in brief: as §2
[14] = substrate: CC(C)(O/N=C(\C(=O)N[C@@H]1C(=O)N2C(C(=O)[O-])=C(C[n+]3ccccc3)CS[C@H]12)c1csc(N)n1)C(=O)O; test: as §1; method in brief: as §2
[15] = substrate: CO[C@@]1(NC(=O)Cc2cccs2)C(=O)N2C(C(=O)O)=C(COC(N)=O)CS[C@@H]21; test: as §1; method in brief: as §2
[16] = substrate: CC(=O)OCC1=C(C(=O)O)N2C(=O)[C@@H](NC(=O)Cc3cccs3)[C@H]2SC1; test: as §1; method in brief: as §2
[17] = substrate: CO/N=C(\C(=O)N[C@@H]1C(=O)N2C(C(=O)[O-])=C(C[N+]3(C)CCCC3)CS[C@H]12)c1csc(N)n1; test: (§3) Ratio of Kcat to Km for Escherichia coli beta-lactamase ACC4 by UV spectrophotometry; method in brief: as §2
[18] = substrate: CO/N=C(\C(=O)N[C@@H]1C(=O)N2C(C(=O)O)=C(COC(C)=O)CS[C@H]12)c1csc(N)n1; test: as §3; method in brief: as §2
[19] = substrate: CCN1CCN(C(=O)N[C@@H](C(=O)N[C@@H]2C(=O)N3[C@@H]2SC(C)(C)[C@@H]3C(=O)O)c2ccccc2)C(=O)C1=O; test: as §3; method in brief: as §2
[20] = substrate: CC1(C)S[C@@H]2[C@H](NC(=O)Cc3ccccc3)C(=O)N2[C@H]1C(=O)O; test: as §3; method in brief: as §2
[21] = substrate: CC(C)(O/N=C(\C(=O)N[C@@H]1C(=O)N2C(C(=O)[O-])=C(C[n+]3ccccc3)CS[C@H]12)c1csc(N)n1)C(=O)O; test: as §3; method in brief: as §2
[22] = substrate: CC(=O)OCC1=C(C(=O)O)N2C(=O)[C@@H](NC(=O)Cc3cccs3)[C@H]2SC1; test: as §3; method in brief: as §2

Row | Molecule | MIC (Escherichia coli [1]) | MIC (Escherichia coli [2]) | MIC (Escherichia coli [3]) | MIC (Escherichia coli [4]) | MIC (Escherichia coli [5]) | MIC (Escherichia coli [6]) | further results
1 | CO/N=C(\C(=O)N[C@@H]1C(=O)N2C(C(=O)[O-])=C(C[N+]3(C)CCCC3)CS[C@H]12)c1csc(N)n1 | 0.12 µg/mL (≈ 0.25 µM) | 0.12 µg/mL (≈ 0.25 µM) | 0.25 µg/mL (≈ 0.52 µM) | 0.12 µg/mL (≈ 0.25 µM) | – | – | –
2 | C[C@]1(/C=C\C#N)[C@H](C(=O)O)N2C(=O)C[C@H]2S1(=O)=O | – | – | – | – | – | – | IC50 (Beta-lactamase ACC-4): 10300 nM
3 | CC1(C)S[C@@H]2[C@H](NC(=O)[C@H](N)c3ccc(O)cc3)C(=O)N2[C@H]1C(=O)O [AMOXICILLIN] | > 512 µg/mL | > 512 µg/mL | > 512 µg/mL | > 512 µg/mL | 4 µg/mL (≈ 10.9 µM) | 4 µg/mL (≈ 10.9 µM) | –
4 | C[C@H]1[C@H](NC(=O)/C(=N\OC(C)(C)C(=O)O)c2csc(N)n2)C(=O)N1S(=O)(=O)O [AZTREONAM] | 0.5 µg/mL (≈ 1.15 µM) | 1 µg/mL (≈ 2.3 µM) | 2 µg/mL (≈ 4.59 µM) | 2 µg/mL (≈ 4.59 µM) | – | – | IC50 (Beta-lactamase ACC-4): 32 nM
5 | N[C@@H](C(=O)N[C@@H]1C(=O)N2C(C(=O)O)=C(Cl)CS[C@H]12)c1ccccc1 [CEFACLOR ANHYDROUS] | > 512 µg/mL | > 512 µg/mL | > 512 µg/mL | > 512 µg/mL | 2 µg/mL (≈ 5.44 µM) | 2 µg/mL (≈ 5.44 µM) | –
6 | CO/N=C(\C(=O)N[C@@H]1C(=O)N2C(C(=O)O)=C(COC(C)=O)CS[C@H]12)c1csc(N)n1 [CEFOTAXIME] | 8 µg/mL (≈ 17.6 µM) | 16 µg/mL (≈ 35.1 µM) | 64 µg/mL (≈ 141 µM) | 32 µg/mL (≈ 70.3 µM) | ≤ 0.06 µg/mL | ≤ 0.06 µg/mL | Vmax (Hafnia alvei [7]): < 0.01 nmol/min/µg
7 | CO[C@@]1(NC(=O)C2SC(=C(C(N)=O)C(=O)O)S2)C(=O)N2C(C(=O)O)=C(CSc3nnnn3C)CS[C@@H]21 (stereo partly drawn) [CEFOTETAN] | 1 µg/mL (≈ 1.74 µM) | 1 µg/mL (≈ 1.74 µM) | 1 µg/mL (≈ 1.74 µM) | 1 µg/mL (≈ 1.74 µM) | 0.5 µg/mL (≈ 0.869 µM) | 0.5 µg/mL (≈ 0.869 µM) | –
8 | CO[C@@]1(NC(=O)Cc2cccs2)C(=O)N2C(C(=O)O)=C(COC(N)=O)CS[C@@H]21 [CEFOXITIN] | 4 µg/mL (≈ 9.36 µM) | 4 µg/mL (≈ 9.36 µM) | 4 µg/mL (≈ 9.36 µM) | 4 µg/mL (≈ 9.36 µM) | 2 µg/mL (≈ 4.68 µM) | 2 µg/mL (≈ 4.68 µM) | Vmax (Hafnia alvei [7]): < 0.002 nmol/min/µg
9 | CC(C)(O/N=C(\C(=O)N[C@@H]1C(=O)N2C(C(=O)[O-])=C(C[n+]3ccccc3)CS[C@H]12)c1csc(N)n1)C(=O)O [CEFTAZIDIME] | 32 µg/mL (≈ 58.5 µM) | 128 µg/mL (≈ 234 µM) | 512 µg/mL (≈ 937 µM) | 256 µg/mL (≈ 468 µM) | 0.25 µg/mL (≈ 0.457 µM) | 0.25 µg/mL (≈ 0.457 µM) | Km (Hafnia alvei [8]): 17 µM; Vmax (Hafnia alvei [7]): < 0.025 nmol/min/µg; Vmax/Km (Hafnia alvei [9]): < 0.01
10 | CO/N=C(\C(=O)N[C@@H]1C(=O)N2C(C(=O)O)=C(CSc3nc(=O)c(O)nn3C)CS[C@H]12)c1csc(N)n1 [CEFTRIAXONE] | 16 µg/mL (≈ 28.9 µM) | 32 µg/mL (≈ 57.7 µM) | 128 µg/mL (≈ 231 µM) | 32 µg/mL (≈ 57.7 µM) | 0.12 µg/mL (≈ 0.216 µM) | 0.12 µg/mL (≈ 0.216 µM) | –
11 | CO/N=C(\C(=O)N[C@@H]1C(=O)N2C(C(=O)O)=C(COC(N)=O)CS[C@H]12)c1ccco1 [CEFUROXIME] | 128 µg/mL (≈ 302 µM) | 128 µg/mL (≈ 302 µM) | > 512 µg/mL | > 512 µg/mL | 1 µg/mL (≈ 2.36 µM) | 1 µg/mL (≈ 2.36 µM) | –
12 | CC(=O)OCC1=C(C(=O)O)N2C(=O)[C@@H](NC(=O)Cc3cccs3)[C@H]2SC1 [CEPHALOTHIN] | > 512 µg/mL | > 512 µg/mL | > 512 µg/mL | > 512 µg/mL | 2 µg/mL (≈ 5.04 µM) | 2 µg/mL (≈ 5.04 µM) | –
13 | Cc1onc(-c2ccccc2Cl)c1C(=O)N[C@@H]1C(=O)N2[C@@H]1SC(C)(C)[C@@H]2C(=O)O [CLOXACILLIN] | – | – | – | – | – | – | IC50 (Beta-lactamase ACC-4): 26 nM
14 | CCN1CCN(C(=O)N[C@@H](C(=O)N[C@@H]2C(=O)N3[C@@H]2SC(C)(C)[C@@H]3C(=O)O)c2ccccc2)C(=O)C1=O [PIPERACILLIN] | 64 µg/mL (≈ 124 µM) | 256 µg/mL (≈ 495 µM) | 128 µg/mL (≈ 247 µM) | 32 µg/mL (≈ 61.8 µM) | 0.5 µg/mL (≈ 0.966 µM) | 0.5 µg/mL (≈ 0.966 µM) | Km (Hafnia alvei [8]): 1.4 µM; Vmax (Hafnia alvei [7]): 0.17 nmol/min/µg; Vmax/Km (Hafnia alvei [9]): 0.12
15 | Beta-lactamase ACC-4 (Escherichia coli), A4ZYU9 (protein) MQNTLKLLSVITCLAATVQGALAANIDESKIKDTVDDLIQPLMQKNNIPGMSVAVTVNGKNYIYNYGLAAKQPQQPVTENTLFEVGSLSKTFAATLASYAQVSGKLSLDQSVSHYVPELRGSSFDHVSVLNVGTHTSGLQLFMPEDIKNTTQLMAYLKAWKPADAAGTHRVYSNIGTGLLGMIAAKSLGVSYEDAIEKTLLPQLGMHHSYLKVPADQMENYAWGYNKKDEPVHGNMEILGNEAYGIKTTSSDLLRYVQANMGQLKLDANAKMQQALTATHTGYFKSGEITQDLMWEQLPYPVSLPNLLTGNDMAMTKSVATPIVPPLPPQENVWINKTGSTNGFGAYIAFVPAKKMGIVMLANKNYSIDQRVTVAYKILSSLEGNK | – | – | – | – | – | – | Km [10]: 73 µM; kcat [10]: 0.14 s⁻¹; Km [11]: 9.4 µM; kcat [11]: 2.7 s⁻¹; Km [12]: 1.1 µM; kcat [12]: 0.13 s⁻¹; Km [13]: 3.8 µM; kcat [13]: 0.59 s⁻¹; Km [14]: 15 µM; kcat [14]: 1.5 s⁻¹; kcat [15]: < 0.01 s⁻¹; Km [16]: 30 µM; kcat [16]: 96 s⁻¹; kcat/Km [17]: 2000 M⁻¹ s⁻¹; kcat/Km [18]: 290000 M⁻¹ s⁻¹; kcat/Km [19]: 120000 M⁻¹ s⁻¹; kcat/Km [20]: 160000 M⁻¹ s⁻¹; kcat/Km [21]: 100000 M⁻¹ s⁻¹; kcat/Km [22]: 3.2e+06 M⁻¹ s⁻¹
